Measurements as given in the M2OR odorant receptor database.

What was measured:
Settings in all cases: stereoisomer not certain
OR52I1 (Homo sapiens) = target: T1, OR52I1 (Homo sapiens) (UniProt Q8NGK6)
T1 sequence (whole entry): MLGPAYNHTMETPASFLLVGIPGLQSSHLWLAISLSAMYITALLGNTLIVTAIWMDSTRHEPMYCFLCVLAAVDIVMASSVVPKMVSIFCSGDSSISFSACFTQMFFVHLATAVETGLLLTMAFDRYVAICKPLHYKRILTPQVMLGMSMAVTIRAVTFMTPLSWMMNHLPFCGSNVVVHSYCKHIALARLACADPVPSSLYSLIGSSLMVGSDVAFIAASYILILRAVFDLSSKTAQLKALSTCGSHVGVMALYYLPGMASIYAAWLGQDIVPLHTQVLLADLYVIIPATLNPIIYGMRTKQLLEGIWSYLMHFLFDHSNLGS
Outline: (§1)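 Assay methods differ from source to source, frequently being transient luciferase assays in mammalian cell lines. For each receptor–molecule pair, the label responsive (active) applies when the original authors judged the measured signal statistically different from baseline, and non-responsive (inactive) applies otherwise.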

OR52I2 (Homo sapiens) = target: T2, OR52I2 (Homo sapiens) (UniProt Q8NH67)
T2 sequence (whole entry): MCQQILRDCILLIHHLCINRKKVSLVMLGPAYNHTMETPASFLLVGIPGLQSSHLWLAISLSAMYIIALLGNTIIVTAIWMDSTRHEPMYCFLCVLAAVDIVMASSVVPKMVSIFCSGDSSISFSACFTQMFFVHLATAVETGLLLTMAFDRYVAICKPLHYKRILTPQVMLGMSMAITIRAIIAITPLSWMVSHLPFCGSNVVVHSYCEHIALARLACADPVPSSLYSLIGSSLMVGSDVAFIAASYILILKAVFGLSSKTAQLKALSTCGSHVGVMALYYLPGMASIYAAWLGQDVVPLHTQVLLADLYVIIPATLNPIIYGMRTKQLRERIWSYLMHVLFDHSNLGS
Outline: as §1

OR52J3 (Homo sapiens) = OR52J3 (Homo sapiens) (UniProt Q8NH60)
Outline: as §1

OR52K1 (Homo sapiens) = target: T3, OR52K1 (Homo sapiens) (UniProt Q8NGK4)
T3 sequence (whole entry): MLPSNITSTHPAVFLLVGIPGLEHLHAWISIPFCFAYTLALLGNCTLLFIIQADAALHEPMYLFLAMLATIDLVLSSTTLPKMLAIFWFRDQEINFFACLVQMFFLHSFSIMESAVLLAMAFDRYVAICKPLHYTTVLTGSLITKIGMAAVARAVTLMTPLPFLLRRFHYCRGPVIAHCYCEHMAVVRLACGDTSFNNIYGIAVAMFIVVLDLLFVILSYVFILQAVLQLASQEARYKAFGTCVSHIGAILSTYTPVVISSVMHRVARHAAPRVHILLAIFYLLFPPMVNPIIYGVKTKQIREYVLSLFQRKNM
Outline: as §1

OR52K2 (Homo sapiens) = target: T4, OR52K2 (Homo sapiens) (UniProt Q8NGK3)
T4 sequence (whole entry): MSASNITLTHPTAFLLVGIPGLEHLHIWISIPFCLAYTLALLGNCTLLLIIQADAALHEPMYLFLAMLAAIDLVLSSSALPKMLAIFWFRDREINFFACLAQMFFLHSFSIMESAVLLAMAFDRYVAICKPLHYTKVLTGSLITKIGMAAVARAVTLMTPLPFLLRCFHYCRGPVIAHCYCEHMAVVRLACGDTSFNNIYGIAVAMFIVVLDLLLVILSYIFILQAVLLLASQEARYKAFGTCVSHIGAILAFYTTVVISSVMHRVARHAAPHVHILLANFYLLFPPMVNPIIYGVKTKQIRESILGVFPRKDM
Outline: as §1

OR52L1 (Homo sapiens) = target: T5, OR52L1 (Homo sapiens) (UniProt Q8NGH7)
T5 sequence (whole entry): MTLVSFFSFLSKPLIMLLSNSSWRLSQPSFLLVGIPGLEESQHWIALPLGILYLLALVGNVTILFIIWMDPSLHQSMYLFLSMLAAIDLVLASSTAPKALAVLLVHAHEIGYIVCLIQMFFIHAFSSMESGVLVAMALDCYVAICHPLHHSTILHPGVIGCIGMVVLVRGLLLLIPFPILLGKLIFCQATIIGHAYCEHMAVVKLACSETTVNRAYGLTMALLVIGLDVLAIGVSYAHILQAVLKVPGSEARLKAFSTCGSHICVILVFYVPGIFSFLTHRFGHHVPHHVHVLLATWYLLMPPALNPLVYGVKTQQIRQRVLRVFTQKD
Outline: as §1

OR52M1 (Homo sapiens) = target: T6, OR52M1 (Homo sapiens) (UniProt Q8NGK5)
T6 sequence (whole entry): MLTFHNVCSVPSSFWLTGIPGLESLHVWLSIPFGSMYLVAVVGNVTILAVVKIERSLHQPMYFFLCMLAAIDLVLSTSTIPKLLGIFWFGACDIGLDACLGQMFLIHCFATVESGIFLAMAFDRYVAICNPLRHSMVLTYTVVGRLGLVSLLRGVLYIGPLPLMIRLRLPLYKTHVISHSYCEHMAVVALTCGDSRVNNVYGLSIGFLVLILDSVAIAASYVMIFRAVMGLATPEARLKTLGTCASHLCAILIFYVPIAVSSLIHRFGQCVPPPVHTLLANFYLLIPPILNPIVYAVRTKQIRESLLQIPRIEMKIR
Outline: as §1

OR52N1 (Homo sapiens) = target: T7, OR52N1 (Homo sapiens) (UniProt Q8NH53)
T7 sequence (whole entry): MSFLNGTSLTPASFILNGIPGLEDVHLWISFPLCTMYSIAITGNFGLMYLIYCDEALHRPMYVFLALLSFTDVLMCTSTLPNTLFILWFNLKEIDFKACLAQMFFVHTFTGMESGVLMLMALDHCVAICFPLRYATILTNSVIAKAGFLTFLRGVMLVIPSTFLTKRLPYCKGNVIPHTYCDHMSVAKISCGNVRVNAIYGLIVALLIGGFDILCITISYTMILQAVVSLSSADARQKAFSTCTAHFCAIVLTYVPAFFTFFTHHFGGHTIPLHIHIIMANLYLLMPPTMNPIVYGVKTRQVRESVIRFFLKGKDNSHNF
Outline: as §1

OR52N2 (Homo sapiens) = target: T8, OR52N2 (Homo sapiens) (UniProt Q8NGI0)
T8 sequence (whole entry): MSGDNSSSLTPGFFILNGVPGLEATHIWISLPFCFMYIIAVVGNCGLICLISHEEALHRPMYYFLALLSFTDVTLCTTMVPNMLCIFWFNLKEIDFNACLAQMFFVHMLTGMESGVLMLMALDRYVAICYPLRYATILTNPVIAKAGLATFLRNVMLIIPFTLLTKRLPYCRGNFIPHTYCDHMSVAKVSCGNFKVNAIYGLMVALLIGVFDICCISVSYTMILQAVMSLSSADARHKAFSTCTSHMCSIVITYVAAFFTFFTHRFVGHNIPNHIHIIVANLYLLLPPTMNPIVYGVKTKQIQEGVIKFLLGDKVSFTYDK
Outline: as §1

OR52N4 (Homo sapiens) = target: T9, OR52N4 (Homo sapiens) (UniProt Q8NGI2)
T9 sequence (whole entry): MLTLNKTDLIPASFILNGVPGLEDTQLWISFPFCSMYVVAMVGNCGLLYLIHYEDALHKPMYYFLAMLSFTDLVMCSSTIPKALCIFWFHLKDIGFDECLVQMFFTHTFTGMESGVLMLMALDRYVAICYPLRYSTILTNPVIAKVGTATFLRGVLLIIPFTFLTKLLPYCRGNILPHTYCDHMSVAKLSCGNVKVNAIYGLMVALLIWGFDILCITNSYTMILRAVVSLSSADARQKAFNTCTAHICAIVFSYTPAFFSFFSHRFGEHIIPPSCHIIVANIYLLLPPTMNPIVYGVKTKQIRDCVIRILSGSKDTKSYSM
Outline: as §1

OR52N5 (Homo sapiens) = target: T10, OR52N5 (Homo sapiens) (UniProt Q8NH56)
T10 sequence (whole entry): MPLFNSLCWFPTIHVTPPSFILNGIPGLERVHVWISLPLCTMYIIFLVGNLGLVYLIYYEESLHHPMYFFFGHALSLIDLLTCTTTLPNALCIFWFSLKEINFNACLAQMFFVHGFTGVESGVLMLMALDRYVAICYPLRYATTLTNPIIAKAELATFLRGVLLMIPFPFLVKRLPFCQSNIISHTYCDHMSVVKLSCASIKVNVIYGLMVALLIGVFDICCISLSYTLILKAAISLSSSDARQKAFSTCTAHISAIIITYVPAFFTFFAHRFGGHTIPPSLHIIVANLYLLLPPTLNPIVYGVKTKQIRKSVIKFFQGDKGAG
Outline: as §1

OR52R1 (Homo sapiens) = target: T11, OR52R1 (Homo sapiens) (UniProt Q8NGF1)
T11 sequence (whole entry): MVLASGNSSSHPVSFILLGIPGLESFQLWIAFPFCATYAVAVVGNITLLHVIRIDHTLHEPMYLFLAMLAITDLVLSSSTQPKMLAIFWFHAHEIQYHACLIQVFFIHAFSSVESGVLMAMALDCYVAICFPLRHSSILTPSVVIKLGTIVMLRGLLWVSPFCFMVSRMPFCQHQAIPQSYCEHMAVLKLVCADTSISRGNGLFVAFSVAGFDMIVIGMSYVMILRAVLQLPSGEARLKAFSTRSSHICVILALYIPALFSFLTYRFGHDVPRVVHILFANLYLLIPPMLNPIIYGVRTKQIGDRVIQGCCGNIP
Outline: as §1

OR52W1 (Homo sapiens) = target: T12, OR52W1 (Homo sapiens) (UniProt Q6IF63)
T12 sequence (whole entry): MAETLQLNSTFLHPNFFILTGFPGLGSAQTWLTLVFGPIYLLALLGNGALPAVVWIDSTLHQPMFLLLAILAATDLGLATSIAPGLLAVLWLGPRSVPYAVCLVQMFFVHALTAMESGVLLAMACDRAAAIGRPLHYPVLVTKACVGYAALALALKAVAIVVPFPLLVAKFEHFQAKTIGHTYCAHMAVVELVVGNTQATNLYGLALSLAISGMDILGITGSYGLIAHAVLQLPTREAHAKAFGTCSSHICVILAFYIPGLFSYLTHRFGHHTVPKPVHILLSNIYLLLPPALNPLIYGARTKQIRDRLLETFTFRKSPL
Outline: as §1

OR56A1 (Homo sapiens) = target: T13, OR56A1 (Homo sapiens) (UniProt Q8NGH5)
T13 sequence (whole entry): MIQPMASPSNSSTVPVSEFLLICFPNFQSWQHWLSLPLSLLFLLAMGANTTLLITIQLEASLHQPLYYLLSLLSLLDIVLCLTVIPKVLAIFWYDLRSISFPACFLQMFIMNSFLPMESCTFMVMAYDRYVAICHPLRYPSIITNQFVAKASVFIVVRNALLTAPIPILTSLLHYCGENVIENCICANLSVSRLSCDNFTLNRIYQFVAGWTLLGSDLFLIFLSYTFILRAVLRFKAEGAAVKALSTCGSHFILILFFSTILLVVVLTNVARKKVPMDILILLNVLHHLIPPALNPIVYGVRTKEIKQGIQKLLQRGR
Outline: as §1

OR56A3 (Homo sapiens) = target: T14, OR56A3 (Homo sapiens) (UniProt Q8NH54)
T14 sequence (whole entry): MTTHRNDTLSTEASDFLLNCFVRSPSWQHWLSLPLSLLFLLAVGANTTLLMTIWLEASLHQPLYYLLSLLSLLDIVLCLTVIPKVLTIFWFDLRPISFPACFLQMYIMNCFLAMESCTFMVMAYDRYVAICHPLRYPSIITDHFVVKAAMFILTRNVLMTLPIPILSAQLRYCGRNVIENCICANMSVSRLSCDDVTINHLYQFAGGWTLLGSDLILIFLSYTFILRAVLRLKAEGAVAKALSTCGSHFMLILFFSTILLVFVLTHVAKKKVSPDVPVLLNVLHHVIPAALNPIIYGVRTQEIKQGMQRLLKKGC
Outline: as §1

OR56A4 (Homo sapiens) = target: T15, OR56A4 (Homo sapiens) (UniProt Q8NGH8)
T15 sequence (whole entry): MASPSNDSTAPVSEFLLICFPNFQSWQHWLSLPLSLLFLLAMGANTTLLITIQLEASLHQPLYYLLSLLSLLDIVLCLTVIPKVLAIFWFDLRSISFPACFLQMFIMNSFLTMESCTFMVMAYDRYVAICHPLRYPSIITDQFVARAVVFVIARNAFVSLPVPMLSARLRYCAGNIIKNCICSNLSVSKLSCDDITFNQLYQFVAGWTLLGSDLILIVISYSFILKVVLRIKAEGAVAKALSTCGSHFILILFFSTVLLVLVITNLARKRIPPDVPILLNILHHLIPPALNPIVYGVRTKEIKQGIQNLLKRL
Outline: as §1

OR56A5 (Homo sapiens) = target: T16, OR56A5 (Homo sapiens) (UniProt P0C7T3)
T16 sequence (whole entry): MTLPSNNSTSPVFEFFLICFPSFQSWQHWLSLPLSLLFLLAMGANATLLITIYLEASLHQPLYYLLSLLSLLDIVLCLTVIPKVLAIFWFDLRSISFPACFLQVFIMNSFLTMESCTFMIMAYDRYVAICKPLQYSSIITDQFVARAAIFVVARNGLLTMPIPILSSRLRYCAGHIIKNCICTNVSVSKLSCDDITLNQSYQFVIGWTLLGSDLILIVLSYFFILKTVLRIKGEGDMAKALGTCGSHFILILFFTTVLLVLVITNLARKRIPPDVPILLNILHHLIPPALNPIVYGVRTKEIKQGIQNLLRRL
Outline: as §1

OR56B1 (Homo sapiens) = target: T17, OR56B1 (Homo sapiens) (UniProt Q8NGI3)
T17 sequence (whole entry): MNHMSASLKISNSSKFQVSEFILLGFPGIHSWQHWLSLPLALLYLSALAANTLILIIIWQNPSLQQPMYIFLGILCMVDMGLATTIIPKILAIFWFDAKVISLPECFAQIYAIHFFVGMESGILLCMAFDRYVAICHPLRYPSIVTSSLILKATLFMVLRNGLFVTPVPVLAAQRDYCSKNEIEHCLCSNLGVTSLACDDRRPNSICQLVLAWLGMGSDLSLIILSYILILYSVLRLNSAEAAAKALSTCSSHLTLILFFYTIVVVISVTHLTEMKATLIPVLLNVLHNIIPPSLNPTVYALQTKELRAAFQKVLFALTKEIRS
Outline: as §1

Measured: odorant receptor agonist call

Sequence of OR52J3 (Homo sapiens) (Q8NH60 whole entry): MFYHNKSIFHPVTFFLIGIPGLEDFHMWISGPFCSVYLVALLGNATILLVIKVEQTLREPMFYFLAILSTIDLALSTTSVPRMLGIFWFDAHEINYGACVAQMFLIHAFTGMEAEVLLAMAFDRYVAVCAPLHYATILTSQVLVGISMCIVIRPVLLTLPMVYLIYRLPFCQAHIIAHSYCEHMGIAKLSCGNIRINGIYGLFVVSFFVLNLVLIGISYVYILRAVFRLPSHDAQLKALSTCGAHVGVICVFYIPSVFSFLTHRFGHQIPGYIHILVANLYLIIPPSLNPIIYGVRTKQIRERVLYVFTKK

CCC(S)C(C)CO (stereo unspecified)
inactive: all assays above

CCCCCCC=CCCC=O
inactive: all assays above
